In ChEMBL document CHEMBL1938363, “Synthesis of dihydrofuran-fused perhydrophenanthrenes having a phenolic hydroxyl group as a novel anti-Alzheimer's disease agent” (Bioorg Med Chem Lett, 2012):
Activity calls are given as the source filed them. The rule behind the calls is not given here.

How the values were obtained:
[1] = Inhibition of amyloid beta (1 to 42)-mediated damage in Sprague-Dawley rat neurons assessed as dendritic extension at 1 uM administered 3 days after amyloid beta-challenge measured after 5 days by immunostaining method
[2] = Inhibition of amyloid beta (1 to 42)-mediated damage in Sprague-Dawley rat neurons assessed as axonal extension at 1 uM treated 3 days after amyloid beta-challenge measured after 5 days by immunostaining method
[3] = Inhibition of amyloid beta (25 to 35)-mediated damage in Sprague-Dawley rat neurons assessed as dendritic extension at 1 uM treated 4 days after amyloid beta-challenge measured after 4 days by immunostaining method
In short: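 Rat cortical neurons were exposed to Aβ for 4 days before the test compounds were added. Dendrite length was quantified after a further 4 days. The vehicle control was 0.1% DMSO given to Aβ-exposed cells, and the normal control was cells without Aβ treatment.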

Structure (SMILES) | inhibition [1] | inhibition [2] | inhibition [3]
COc1cc2c(cc1O)C[C@H]1OC=C3[C@H]1[C@@]2(C#N)CCC31OCCO1 | Active | Active | –
N#C[C@]12CCC3(OCCO3)C3=CO[C@H](Cc4cc(OCc5cc(F)cc(F)c5)ccc41)[C@@H]32 | – | – | inactive
CC(C)[Si](Oc1ccc2c(c1)C[C@H]1OC=C3[C@H]1[C@@]2(C#N)CCC31OCCO1)(C(C)C)C(C)C | – | – | inactive
N#C[C@]12CCC3(OCCO3)C3=CO[C@H](Cc4cc(OS(=O)(=O)C(F)(F)F)ccc41)[C@@H]32 | – | – | inactive
N#C[C@]12CCC3(OCCO3)C3=CO[C@H](Cc4cc(OC(F)(F)F)ccc41)[C@@H]32 | – | – | inactive
COc1cc2c(cc1O)[C@]1(C#N)CCC3(OCCO3)C3=CO[C@H](C2)[C@@H]31 | Active | Active | –
N#C[C@]12CCC3(OCCO3)C3=CO[C@H](Cc4ccc(O)cc41)[C@@H]32 | Active | Active | –
N#C[C@]12CCC3(OCCO3)C3=CO[C@H](Cc4cc(O)ccc41)[C@@H]32 | Active | – | Active
N#C[C@]12CCC3(OCCO3)C3=CO[C@H](Cc4cc(-c5ccccc5)ccc41)[C@@H]32 | – | – | inactive
N#C[C@]12CCC3(OCCO3)C3=CO[C@H](Cc4cc(OCc5ccccc5)ccc41)[C@@H]32 | – | – | inactive
